According to article PMC9890135 (Molecular Cancer Therapeutics, 2022):

Columns and labels:
SNU-5 tumors = assay: SNU-5 xenograft tumor growth; type: in vivo, mice; settings: 14 days, oral
Outline: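 Human tumour cells inoculated into the rear flank. Mice randomised at mean volumes of ~200 mm3 (Hs 746T), ~120 mm3 (MDA-MB-231), ~100 mm3 (NCI-H441) or ~90 mm3 (SNU-5). Oral gavage once daily with test compound or vehicle. Tumour volume and body weight measured at least twice weekly. […], using mean volumes at extraction and dosing start.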

TYRO3 = biological target: T1, TYRO3 (Homo sapiens, UniProt Q06418); assay: Inhibition of receptor phosphorylation, ELISA, TYRO3-transfected 293A cells; type: cell-based
T1 sequence (Q06418 41-890): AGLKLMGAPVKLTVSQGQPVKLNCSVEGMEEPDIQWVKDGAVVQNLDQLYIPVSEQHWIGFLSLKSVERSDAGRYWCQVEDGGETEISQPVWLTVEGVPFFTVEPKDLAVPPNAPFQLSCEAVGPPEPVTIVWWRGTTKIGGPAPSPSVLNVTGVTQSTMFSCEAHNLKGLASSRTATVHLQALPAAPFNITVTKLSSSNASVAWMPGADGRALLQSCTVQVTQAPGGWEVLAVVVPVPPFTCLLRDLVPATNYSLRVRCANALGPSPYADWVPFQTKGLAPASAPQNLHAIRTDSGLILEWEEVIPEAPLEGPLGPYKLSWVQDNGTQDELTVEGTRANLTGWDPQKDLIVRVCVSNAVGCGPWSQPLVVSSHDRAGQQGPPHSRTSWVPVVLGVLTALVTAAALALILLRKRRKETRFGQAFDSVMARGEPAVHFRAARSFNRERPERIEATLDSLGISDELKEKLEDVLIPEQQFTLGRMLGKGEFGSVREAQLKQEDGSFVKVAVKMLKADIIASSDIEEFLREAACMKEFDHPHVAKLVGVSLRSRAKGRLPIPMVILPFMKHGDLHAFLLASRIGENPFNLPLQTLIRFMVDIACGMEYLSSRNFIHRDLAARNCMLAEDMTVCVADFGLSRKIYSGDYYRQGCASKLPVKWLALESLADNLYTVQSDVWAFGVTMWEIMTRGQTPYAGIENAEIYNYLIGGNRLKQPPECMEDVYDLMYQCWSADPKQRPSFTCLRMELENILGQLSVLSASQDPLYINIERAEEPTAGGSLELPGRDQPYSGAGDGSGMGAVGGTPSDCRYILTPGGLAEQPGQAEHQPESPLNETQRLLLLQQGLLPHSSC
Outline: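 293A cells transfected with TYRO3 were serum-starved 3–24 h, then incubated 1 h in serum-free medium with serially diluted test compound. Receptor phosphorylation quantified by ELISA to derive IC50.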

MET = MET (Homo sapiens, UniProt P08581); assay: Inhibition of receptor phosphorylation, ELISA, PC-3 cells/HGF; type: cell-based
Chain of MET (P08581 25-1390): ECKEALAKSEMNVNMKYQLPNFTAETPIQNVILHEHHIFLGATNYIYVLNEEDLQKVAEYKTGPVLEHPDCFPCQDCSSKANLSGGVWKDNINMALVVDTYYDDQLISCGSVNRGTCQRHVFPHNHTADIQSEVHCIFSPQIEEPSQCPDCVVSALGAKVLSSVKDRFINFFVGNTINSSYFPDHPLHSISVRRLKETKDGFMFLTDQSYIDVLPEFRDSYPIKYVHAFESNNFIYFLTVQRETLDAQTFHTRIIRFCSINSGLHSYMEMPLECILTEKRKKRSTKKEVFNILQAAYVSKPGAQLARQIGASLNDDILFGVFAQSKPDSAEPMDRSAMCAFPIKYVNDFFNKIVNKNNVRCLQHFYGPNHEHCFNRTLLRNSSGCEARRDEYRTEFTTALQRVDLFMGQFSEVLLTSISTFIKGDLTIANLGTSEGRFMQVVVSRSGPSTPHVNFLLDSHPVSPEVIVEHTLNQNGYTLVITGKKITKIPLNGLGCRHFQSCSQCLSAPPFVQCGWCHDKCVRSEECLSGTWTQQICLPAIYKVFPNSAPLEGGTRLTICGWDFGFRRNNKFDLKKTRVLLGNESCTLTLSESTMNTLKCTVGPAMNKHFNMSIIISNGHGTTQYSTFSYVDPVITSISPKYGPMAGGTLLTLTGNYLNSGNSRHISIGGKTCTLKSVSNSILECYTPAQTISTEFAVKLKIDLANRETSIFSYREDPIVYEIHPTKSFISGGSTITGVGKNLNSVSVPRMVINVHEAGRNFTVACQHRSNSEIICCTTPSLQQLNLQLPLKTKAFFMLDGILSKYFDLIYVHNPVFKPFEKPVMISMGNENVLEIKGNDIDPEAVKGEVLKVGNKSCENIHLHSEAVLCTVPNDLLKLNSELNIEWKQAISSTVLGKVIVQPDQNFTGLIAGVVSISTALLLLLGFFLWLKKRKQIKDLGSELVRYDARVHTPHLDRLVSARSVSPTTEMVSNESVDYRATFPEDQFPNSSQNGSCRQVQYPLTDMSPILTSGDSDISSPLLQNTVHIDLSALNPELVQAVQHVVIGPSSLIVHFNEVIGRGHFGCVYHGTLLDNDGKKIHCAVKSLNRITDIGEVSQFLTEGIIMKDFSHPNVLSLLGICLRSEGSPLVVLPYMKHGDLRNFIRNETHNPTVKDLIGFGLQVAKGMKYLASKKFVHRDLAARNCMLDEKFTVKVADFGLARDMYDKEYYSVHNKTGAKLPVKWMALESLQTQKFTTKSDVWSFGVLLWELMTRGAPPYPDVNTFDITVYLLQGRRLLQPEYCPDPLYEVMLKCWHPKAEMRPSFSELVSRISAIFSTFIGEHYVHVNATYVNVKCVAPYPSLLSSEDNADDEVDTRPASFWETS

With CNC(=O)c1cc2c(Oc3ccc(NC(=O)C4(C(=O)Nc5ccc(F)cc5)CC4)cc3)ccnc2cc1OC [XL092] the Tumor growth inhibition (SNU-5 tumors; 3 mg/kg/day) was 54.2%, the Tumor growth inhibition (SNU-5 tumors; 10 mg/kg/day) was 94.7% and the IC50 (TYRO3) was 0.306 ± 0.00137 µM. It also gave an IC50 (MET) of 0.0119 ± 0.00155 µM.
